Bounds are passed on as bounds.

29 compounds from ChEMBL document CHEMBL4715841, “Discovery of dihydropyrazino-benzimidazole derivatives as metabotropic glutamate receptor-2 (mGluR2) positive allosteric modulators (PAMs)” (Eur J Med Chem, 2020) can be followed below.

Metabotropic glutamate receptor 2, sequence (Q14416 whole entry): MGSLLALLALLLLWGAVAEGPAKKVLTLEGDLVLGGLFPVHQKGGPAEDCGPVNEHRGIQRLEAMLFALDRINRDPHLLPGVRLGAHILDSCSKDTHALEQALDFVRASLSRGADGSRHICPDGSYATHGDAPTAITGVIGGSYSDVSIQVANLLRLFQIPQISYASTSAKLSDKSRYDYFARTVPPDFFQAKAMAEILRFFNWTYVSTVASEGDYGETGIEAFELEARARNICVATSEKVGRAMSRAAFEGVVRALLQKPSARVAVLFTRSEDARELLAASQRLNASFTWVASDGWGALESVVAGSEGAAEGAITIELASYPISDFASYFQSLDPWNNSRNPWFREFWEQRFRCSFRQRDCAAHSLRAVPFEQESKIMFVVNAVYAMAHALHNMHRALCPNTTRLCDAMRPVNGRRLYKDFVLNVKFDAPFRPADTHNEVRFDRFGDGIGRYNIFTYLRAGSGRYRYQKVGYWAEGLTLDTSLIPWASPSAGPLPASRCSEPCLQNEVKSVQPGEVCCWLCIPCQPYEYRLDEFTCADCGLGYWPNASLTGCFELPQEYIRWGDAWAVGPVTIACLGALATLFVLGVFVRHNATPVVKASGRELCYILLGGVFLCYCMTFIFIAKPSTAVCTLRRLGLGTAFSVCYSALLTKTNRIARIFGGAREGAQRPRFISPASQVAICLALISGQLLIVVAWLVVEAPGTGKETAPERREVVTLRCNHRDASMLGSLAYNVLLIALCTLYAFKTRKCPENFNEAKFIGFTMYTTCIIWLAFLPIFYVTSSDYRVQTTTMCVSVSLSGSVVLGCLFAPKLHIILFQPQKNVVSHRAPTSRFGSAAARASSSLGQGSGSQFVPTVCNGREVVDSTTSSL
Cytochrome P450 2C19, sequence (P33261 whole entry, canonical isoform): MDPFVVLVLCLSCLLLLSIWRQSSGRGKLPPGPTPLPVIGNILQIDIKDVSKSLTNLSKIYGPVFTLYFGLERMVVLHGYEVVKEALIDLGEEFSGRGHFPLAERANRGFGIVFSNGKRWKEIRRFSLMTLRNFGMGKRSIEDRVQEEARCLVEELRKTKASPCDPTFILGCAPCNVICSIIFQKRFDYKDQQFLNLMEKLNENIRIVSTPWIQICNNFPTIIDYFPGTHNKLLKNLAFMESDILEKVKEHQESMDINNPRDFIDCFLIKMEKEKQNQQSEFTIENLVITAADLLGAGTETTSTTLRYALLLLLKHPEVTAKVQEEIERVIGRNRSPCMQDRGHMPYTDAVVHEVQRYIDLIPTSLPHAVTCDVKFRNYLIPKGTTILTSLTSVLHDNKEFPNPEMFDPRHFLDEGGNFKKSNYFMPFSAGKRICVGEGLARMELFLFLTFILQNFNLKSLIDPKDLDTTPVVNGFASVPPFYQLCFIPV

The first assay deals with Cytochrome P450 2C19 (Homo sapiens, UniProt P33261). The assay is described as follows: Inhibition of CYP2C19 (unknown origin). The format is ADME. An outline of the steps:
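Isoform-specific CYP450 inhibition, reported as IC50 in µM.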
As a reminder, the IC50 is the concentration needed to halve the response being measured. Higher therefore signals weaker potency. For `O=C1c2nc3ccccc3n2CCN1CCCCOc1ccc(OC(F)(F)F)cc1`, the IC50 was above 10 µM.

The next assay addresses Metabotropic glutamate receptor 2 (Homo sapiens, UniProt Q14416).
The term EC50 denotes the concentration that produces a half-maximal response. Lower therefore signals greater potency. For the compound `COc1ccccc1C1CCN(Cc2nc3ccccc3n2C)CC1`, the response was half-maximal at 870 nM (EC50). In turn, `c1ccc(CCCCN2CCn3c(nc4ccccc43)C2)cc1` came in with an EC50 of 420 nM. Regarding `Fc1cc(Cl)ccc1CCCCN1CCn2c(nc3ccccc32)C1`, the EC50 was 540 nM. With `Fc1cccc(CCN2CCn3c(nc4ccccc43)C2)c1`, the EC50 came out at 4700 nM.

Consider `Fc1ccc(CCCCN2CCn3c(nc4ccccc43)C2)c(F)c1`, for which the midpoint of the response, the EC50, lay at 340 nM.

Compound `O=C1c2nc3ccccc3n2CCN1CCCCOc1ccc(F)cc1Br` had an EC50 of 50 nM. Regarding `Fc1cc(C(F)(F)F)ccc1CCCCN1CCn2c(nc3ccccc32)C1`, a half-maximal effect (EC50) was put at 970 nM. The compound `c1ccc(CCCCCN2CCn3c(nc4ccccc43)C2)cc1` yielded an EC50 of 130 nM. On the same count and under the same terms, with `COc1ccc(CCCCN2CCn3c(nc4ccccc43)C2)cc1` the figure was 2280 nM. Compound `Fc1ccc(OCCCN2CCn3c(nc4ccccc43)C2)cc1Cl` gave an EC50 of 170 nM. Compound `Cc1ccc(CCN2CCn3c(nc4ccccc43)C2)cc1` displayed an EC50 of 2430 nM. For the compound `Fc1ccc(SCCCN2CCn3c(nc4ccccc43)C2)cc1F`, the EC50 came to 90 nM. For `Cc1ccccc1OCCCCN1CCn2c(nc3ccccc32)C1=O`, a half-maximal effect (EC50) was put at 90 nM.

Compound `COc1ccc(CCN2CCn3c(nc4ccccc43)C2)cc1` returned an EC50 of 2740 nM. The same measure, in the same setting: with `Fc1ccc(SCCCN2CCn3c(nc4ccccc43)C2)c(F)c1` the figure was 350 nM.

The compound `Fc1ccc(OCCCN2CCn3c(nc4ccccc43)C2)cc1F` displayed an EC50 of 540 nM.

As for `O=C1c2nc3ccccc3n2CCN1CCCCOc1ccc(Cl)cc1`, the EC50 came to 70 nM. The compound `O=C1c2nc3ccccc3n2CCN1CCCOc1ccc(Cl)c(Cl)c1` had an EC50 of 90 nM. The compound `O=C1c2nc3ccccc3n2CCN1CCCCOc1ccc(F)cc1F` showed an EC50 of 50 nM. `c1ccc(SCCCN2CCn3c(nc4ccccc43)C2)cc1` registered an EC50 of 260 nM.

The compound `COc1ccc(CCCCN2CCn3c(nc4ccccc43)C2)c(F)c1` gave an EC50 of 1210 nM.

`Clc1ccc(SCCCN2CCn3c(nc4ccccc43)C2)cc1` had an EC50 of 550 nM.

`N#Cc1ccc(CCCCN2CCn3c(nc4ccccc43)C2)cc1`: the response was half-maximal at 2400 nM (EC50). With `Fc1ccc(SCCCN2CCn3c(nc4ccccc43)C2)cc1`, a half-maximal response (EC50) required 320 nM. Same read-out and setting: in the case of `O=C1c2nc3ccccc3n2CCN1CCCCOc1ccc(C(F)(F)F)cc1` it was 40 nM; in that of `Clc1ccc(OCCCN2CCn3c(nc4ccccc43)C2)cc1Cl`, 70 nM. `Brc1ccc(SCCCN2CCn3c(nc4ccccc43)C2)cc1` displayed an EC50 of 270 nM. Compound `Cn1c(CN2CCC(c3ccccc3F)CC2)nc2ccccc21` showed an EC50 of 130 nM.
